Key:
[1] = Half life in iv dosed rat; assay type: ADME, organism-based; settings: in vivo
[2] = Half life in rat at 3 mg/kg, po; assay type: ADME, organism-based; parameters: dose 3 mg/kg, route oral; settings: in vivo
Procedure, shortened: (§1)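 Rats were dosed orally at 3 mg/kg as a solution in 30% aqueous PEG-400.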

Cytochrome P450 2C19 = Cytochrome P450 2C19 (Homo sapiens, UniProt P33261); test: Inhibition of CYP2C19 (unknown origin); assay type: ADME
[3] = Metabolic stability in rat hepatocytes assessed as compound remaining at 5 uM after 60 mins; assay type: ADME, cell-based, Hepatocyte; settings: read-out: Stability
MDR1 (human) = test: Efflux ratio of permeability in MDCK cells over-expressing human Mdr1; assay type: ADME, cell-based, Canis lupus familiaris; settings: dog
Hepatitis C virus [4] = test: Antiviral activity against Hepatitis C virus genotype 1a infected in W11.8 cells assessed as decrease in NS5A expression in replicon cell after 4 days by luminescence based ELISA; assay type: functional, Hepacivirus hominis; settings: subtype 1a, W11.8, 96 h
[5] = Volume of distribution at steady state in iv dosed rat; assay type: ADME, organism-based; settings: in vivo, read-out: Vdss
Hepatitis C virus [6] = test: Selectivity index, ratio of EC50 for HCV genotype 1b expressing NS5A Y93H mutant to EC50 for HCV genotype 1b expressing wild type NS5A; assay type: functional, Hepacivirus hominis
Procedure, shortened: (§2)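 Recombinant HCV replicon cell lines carrying the single NS5A substitution were tested, with the matching wild-type replicon as reference. The value is the fold shift of activity against the mutant relative to wild-type activity.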

[7] = molecular target: T1, Voltage-gated inwardly rectifying potassium channel KCNH2 (Homo sapiens, UniProt Q12809); test: Inhibition of human ERG channel by QPatch technique
T1 sequence (Q12809 whole entry): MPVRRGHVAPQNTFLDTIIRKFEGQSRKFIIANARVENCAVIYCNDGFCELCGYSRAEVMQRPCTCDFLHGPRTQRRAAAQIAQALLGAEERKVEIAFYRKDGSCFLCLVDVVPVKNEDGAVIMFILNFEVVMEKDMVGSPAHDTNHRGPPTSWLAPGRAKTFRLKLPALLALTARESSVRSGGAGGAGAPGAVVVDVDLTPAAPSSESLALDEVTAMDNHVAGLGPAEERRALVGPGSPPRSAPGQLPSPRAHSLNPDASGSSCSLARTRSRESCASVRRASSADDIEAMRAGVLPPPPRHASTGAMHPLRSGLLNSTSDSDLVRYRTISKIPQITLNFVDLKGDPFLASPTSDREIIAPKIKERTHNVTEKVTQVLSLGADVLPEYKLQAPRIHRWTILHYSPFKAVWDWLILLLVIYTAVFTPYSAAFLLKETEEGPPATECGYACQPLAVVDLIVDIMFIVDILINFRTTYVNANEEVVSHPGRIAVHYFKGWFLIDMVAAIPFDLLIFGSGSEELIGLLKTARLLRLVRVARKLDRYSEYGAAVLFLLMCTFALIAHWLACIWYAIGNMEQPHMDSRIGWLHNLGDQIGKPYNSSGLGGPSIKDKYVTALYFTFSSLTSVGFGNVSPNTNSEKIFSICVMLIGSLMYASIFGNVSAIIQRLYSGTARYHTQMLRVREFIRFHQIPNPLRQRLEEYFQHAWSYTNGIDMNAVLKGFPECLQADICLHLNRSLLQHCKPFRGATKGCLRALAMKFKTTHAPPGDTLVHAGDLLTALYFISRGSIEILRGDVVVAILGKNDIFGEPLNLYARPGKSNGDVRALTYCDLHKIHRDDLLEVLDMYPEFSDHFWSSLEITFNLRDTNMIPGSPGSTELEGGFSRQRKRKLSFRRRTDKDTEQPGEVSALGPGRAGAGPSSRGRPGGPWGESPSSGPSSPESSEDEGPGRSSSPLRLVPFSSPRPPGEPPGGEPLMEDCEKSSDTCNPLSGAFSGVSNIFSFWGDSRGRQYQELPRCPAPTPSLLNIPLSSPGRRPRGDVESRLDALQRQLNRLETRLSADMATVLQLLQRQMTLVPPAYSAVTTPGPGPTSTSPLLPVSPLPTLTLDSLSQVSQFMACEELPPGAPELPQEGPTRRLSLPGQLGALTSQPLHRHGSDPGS

Cytochrome P450 2C9 = Cytochrome P450 2C9 (Homo sapiens, UniProt P11712); test: Inhibition of CYP2C9 (unknown origin); assay type: ADME
Cytochrome P450 2C9, sequence (P11712 whole entry): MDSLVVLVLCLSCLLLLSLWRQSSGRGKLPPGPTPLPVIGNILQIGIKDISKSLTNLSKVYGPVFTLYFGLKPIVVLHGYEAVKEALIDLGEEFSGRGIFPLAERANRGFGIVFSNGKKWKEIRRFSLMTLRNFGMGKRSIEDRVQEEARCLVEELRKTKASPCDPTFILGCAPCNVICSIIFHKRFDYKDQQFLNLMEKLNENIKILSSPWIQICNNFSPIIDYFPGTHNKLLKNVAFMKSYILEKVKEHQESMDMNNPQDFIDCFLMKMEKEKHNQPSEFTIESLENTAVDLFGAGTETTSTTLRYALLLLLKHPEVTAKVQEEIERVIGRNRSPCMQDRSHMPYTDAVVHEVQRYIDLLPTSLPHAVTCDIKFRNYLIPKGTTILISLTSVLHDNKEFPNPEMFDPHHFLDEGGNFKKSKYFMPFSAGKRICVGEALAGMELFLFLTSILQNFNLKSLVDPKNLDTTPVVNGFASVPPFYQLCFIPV

[8] = Protein binding in human plasma; assay type: ADME, cell-free; settings: read-out: PPB (converted)
Cytochrome P450 1A2 = molecular target: T2, Cytochrome P450 1A2 (Homo sapiens, UniProt P05177); test: Inhibition of CYP1A2 (unknown origin); assay type: ADME
T2 sequence (P05177 whole entry): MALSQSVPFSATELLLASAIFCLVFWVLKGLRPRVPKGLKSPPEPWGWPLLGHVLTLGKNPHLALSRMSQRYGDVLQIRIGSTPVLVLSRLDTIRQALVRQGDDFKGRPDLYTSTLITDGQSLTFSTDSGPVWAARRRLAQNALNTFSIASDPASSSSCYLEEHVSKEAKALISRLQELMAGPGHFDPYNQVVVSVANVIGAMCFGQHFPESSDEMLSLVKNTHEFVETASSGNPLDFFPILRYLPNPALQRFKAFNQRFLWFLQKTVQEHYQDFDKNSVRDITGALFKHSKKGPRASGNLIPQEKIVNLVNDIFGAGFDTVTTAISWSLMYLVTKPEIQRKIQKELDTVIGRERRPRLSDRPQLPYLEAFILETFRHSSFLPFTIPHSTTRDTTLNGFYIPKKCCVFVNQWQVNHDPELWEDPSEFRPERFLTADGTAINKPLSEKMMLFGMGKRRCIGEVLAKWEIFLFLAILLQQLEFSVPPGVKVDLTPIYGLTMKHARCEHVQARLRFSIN

[9] = molecular target: T1, Voltage-gated inwardly rectifying potassium channel KCNH2; test: Inhibition of human ERG channel by planar technique
[10] = Metabolic stability in human hepatocytes assessed as compound remaining at 5 uM after 60 mins; assay type: ADME, cell-based, Hepatocyte; settings: read-out: Stability
Cytochrome P450 2D6 = Cytochrome P450 2D6 (Homo sapiens, UniProt P10635); test: Inhibition of CYP2D6 (unknown origin); assay type: ADME
Cytochrome P450 2D6, sequence (P10635 whole entry): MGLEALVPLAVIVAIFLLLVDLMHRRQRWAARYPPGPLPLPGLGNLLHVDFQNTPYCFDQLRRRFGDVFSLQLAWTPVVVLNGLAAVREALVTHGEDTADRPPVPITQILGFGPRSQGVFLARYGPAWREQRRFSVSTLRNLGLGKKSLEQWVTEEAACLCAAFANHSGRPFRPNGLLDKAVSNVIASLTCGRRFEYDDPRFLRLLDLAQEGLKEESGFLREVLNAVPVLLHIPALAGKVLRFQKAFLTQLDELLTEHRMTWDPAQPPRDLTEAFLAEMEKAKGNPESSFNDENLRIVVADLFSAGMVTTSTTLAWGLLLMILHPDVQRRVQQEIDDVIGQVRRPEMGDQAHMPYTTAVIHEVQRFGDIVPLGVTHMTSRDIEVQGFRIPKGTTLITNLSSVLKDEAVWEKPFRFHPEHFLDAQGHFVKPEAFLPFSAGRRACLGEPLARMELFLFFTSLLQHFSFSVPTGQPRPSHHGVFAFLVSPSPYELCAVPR

[11] = AUC (0 to 8 hrs) in rat at 3 mg/kg, po; assay type: ADME, organism-based; parameters: time < 8 hr, dose 3 mg/kg, route oral; settings: plasma; procedure, shortened: as §1
Cytochrome P450 3A4 = Cytochrome P450 3A4 (Homo sapiens, UniProt P08684); test: Inhibition of CYP3A4 (unknown origin); assay type: ADME
Cytochrome P450 3A4, sequence (P08684 whole entry): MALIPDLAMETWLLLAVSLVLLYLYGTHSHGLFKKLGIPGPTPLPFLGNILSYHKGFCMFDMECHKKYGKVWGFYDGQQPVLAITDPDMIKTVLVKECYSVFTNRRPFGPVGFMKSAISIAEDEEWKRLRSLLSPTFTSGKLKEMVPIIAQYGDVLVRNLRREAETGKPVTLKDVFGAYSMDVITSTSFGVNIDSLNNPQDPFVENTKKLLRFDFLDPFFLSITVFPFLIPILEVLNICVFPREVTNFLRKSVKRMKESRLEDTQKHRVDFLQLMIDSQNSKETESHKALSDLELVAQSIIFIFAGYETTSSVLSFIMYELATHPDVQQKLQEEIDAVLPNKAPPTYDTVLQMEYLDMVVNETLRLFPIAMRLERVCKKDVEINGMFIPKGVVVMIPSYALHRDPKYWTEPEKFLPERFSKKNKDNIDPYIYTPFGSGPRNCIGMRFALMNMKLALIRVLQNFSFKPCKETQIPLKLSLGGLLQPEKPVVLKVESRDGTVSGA

[12] = Protein binding in rat plasma; assay type: ADME, cell-free; settings: read-out: PPB (converted)
[13] = Cytotoxicity against human Huh7ET cells by [3H]-thymidine incorporation assay; assay type: cell-based; settings: Huh7ET cells (Huh-7)
Procedure, shortened: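 Huh-7 ET cells were exposed to 12 test-compound concentrations, each in duplicate. Viability was read by [3H]-thymidine incorporation and CC50 was derived from the curve. A run was accepted only when the positive-control CC50 fell within 40% of its mean value.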

Hepatitis C virus [14] = test: Selectivity index, ratio of EC50 for HCV genotype 1a expressing NS5A Q30R mutant to EC50 for HCV genotype 1a expressing wild type NS5A; assay type: functional, Hepacivirus hominis, subtype 1a; procedure, shortened: as §2
[15] = Permeability from apical to basolateral layer in human Caco2 cells; assay type: ADME, cell-based; settings: Caco-2, read-out: permeability
[16] = Clearance in iv dosed rat; assay type: ADME, organism-based; settings: in vivo
Hepatitis C virus [17] = test: Antiviral activity against Hepatitis C virus genotype 1b infected in human Huh-5.2 cells assessed as decrease in HCV replicon RNA replication after 4 days by luciferase assay; assay type: functional, cell-based, Hepacivirus hominis; settings: Huh-5-2, 96 h
Hepatitis C virus [18] = test: Selectivity index, ratio of EC50 for HCV genotype 1a expressing NS5A M28T mutant to EC50 for HCV genotype 1a expressing wild type NS5A; assay type: functional, Hepacivirus hominis, subtype 1a; procedure, shortened: as §2
Hepatitis C virus [19] = test: Selectivity index, ratio of EC50 for HCV genotype 1a expressing NS5A Y93H mutant to EC50 for HCV genotype 1a expressing wild type NS5A; assay type: functional, Hepacivirus hominis, subtype 1a; procedure, shortened: as §2
[20] = Cmax in rat at 3 mg/kg, po; assay type: ADME, organism-based; parameters: dose 3 mg/kg, route oral; settings: in vivo; procedure, shortened: as §1
[21] = Oral bioavailability in rat at 3 mg/kg; assay type: ADME, organism-based; settings: in vivo; procedure, shortened: as §1

Cytochrome P450 2C19, sequence (P33261 whole entry): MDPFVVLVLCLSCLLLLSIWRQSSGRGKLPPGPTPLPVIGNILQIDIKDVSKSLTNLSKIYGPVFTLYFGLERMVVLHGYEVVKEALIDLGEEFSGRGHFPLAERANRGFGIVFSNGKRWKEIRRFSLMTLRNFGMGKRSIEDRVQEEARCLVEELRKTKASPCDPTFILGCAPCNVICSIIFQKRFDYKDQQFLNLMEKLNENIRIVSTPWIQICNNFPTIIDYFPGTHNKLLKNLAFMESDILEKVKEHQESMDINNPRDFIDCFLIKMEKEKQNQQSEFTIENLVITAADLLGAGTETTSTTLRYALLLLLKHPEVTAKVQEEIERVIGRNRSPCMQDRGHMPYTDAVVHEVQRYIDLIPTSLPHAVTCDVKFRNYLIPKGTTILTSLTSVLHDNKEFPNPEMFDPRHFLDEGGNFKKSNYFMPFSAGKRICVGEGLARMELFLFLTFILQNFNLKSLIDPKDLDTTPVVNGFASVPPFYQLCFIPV

In the case of `COC(=O)N[C@H](C(=O)N1C[C@@H](C)C[C@H]1c1nc(-c2ccc(-c3ccc(-c4ccc5[nH]c([C@@H]6C[C@H](C)CN6C(=O)[C@@H](NC(=O)OC)C(C)C)nc5c4)cc3)cc2)c[nH]1)C(C)C`, the half-life [1] is reported as 2 h, the half-life [2] is reported as 3.5 h and the IC50 (Cytochrome P450 2C19) is reported as > 30 µM. For the same compound, the remaining at 1 h, 5 µM [3] was > 90%, the efflux ratio (MDR1 (human)) was 1.8 and the EC50 (Hepatitis C virus [4]) was 4 pM. The Vd [5] was 1.4 L/kg, the Selectivity ratio (Hepatitis C virus [6]) was 100 and the IC50 [7] was > 30 µM. The IC50 (Cytochrome P450 2C9) was > 30 µM, the fraction unbound [8] was 0.014 and the IC50 (Cytochrome P450 1A2) was > 30 µM. For the same compound, the IC50 [9] was > 30 µM, the remaining at 1 h, 5 µM [10] was > 90% and the IC50 (Cytochrome P450 2D6) was > 30 µM. For the same compound, the AUC(0-t) at 8 h [11] was 2080 ng·h/mL, the IC50 (Cytochrome P450 3A4) was > 30 µM and the fraction unbound [12] was 0.083. The CC50 [13] was > 20 µM, the Selectivity ratio (Hepatitis C virus [14]) was 42 and the Papp A→B [15] was 4.1 ×10⁻⁶ cm/s. For the same compound, the clearance [16] was 9 mL/min/kg, the EC50 (Hepatitis C virus [17]) was 5 pM and the Selectivity ratio (Hepatitis C virus [18]) was 55. For the same compound, the Selectivity ratio (Hepatitis C virus [19]) was 8000, the Cmax [20] was 0.03 ng/mL and the bioavailability [21] was 26%.

— ChEMBL document CHEMBL3393023, “Benzimidazole-containing HCV NS5A inhibitors: effect of 4-substituted pyrrolidines in balancing genotype 1a and 1b potency” (Bioorg Med Chem Lett, 2015)
